From ChEMBL document CHEMBL1152495, “Synthesis and antimicrobial studies of novel methylene bridged benzisoxazolyl imidazo[2,1-b][1,3,4]thiadiazole derivatives” (2009)
In brackets after ≈: the same amount, converted by molar mass.

How the values were obtained:
Assay type in all cases: functional
Staphylococcus aureus [1] = assay: Antibacterial activity against Staphylococcus aureus ATCC 25923 at 100 ug/ml after 24 hrs by agar well diffusion method; details: ATCC 25923, 24 h, read-out: IZ
Outline: (§1)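 Agar well diffusion on Mueller Hinton agar (20 mL per dish), seeded homogeneously with liquid bacterial culture by spread plating. Samples loaded directly into wells, dimethylformamide as solvent control, ampicillin as reference drug. Plates incubated at 37 °C for 24 h. All determinations done in triplicate.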

Bacillus subtilis [2] = assay: Antibacterial activity against Bacillus subtilis ATCC 6633 at 100 ug/ml after 24 hrs by agar well diffusion method; details: ATCC 6633, 24 h, read-out: IZ; outline: as §1
Escherichia coli [3] = assay: Antibacterial activity against Escherichia coli ATCC 35218 at 100 ug/ml after 24 hrs by agar well diffusion method; details: ATCC 35218, 24 h, read-out: IZ; outline: as §1
Pseudomonas aeruginosa [4] = assay: Antibacterial activity against Pseudomonas aeruginosa ATCC 10145 at 100 ug/ml after 24 hrs by agar well diffusion method; details: ATCC 10145, 24 h, read-out: IZ; outline: as §1
Candida albicans [5] = assay: Antifungal activity against Candida albicans at 100 ug/ml after 72 hrs by agar well diffusion method; details: read-out: IZ
Outline: (§2)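 Fungi grown on Potato Dextrose Agar (20 mL per dish), seeded homogeneously with liquid culture by spread plating. Samples loaded directly into agar wells, with dimethylformamide as solvent control and clotrimazole as reference drug. Plates incubated at 25 °C for 72 h, triplicate determinations.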

Aspergillus fumigatus [6] = assay: Antifungal activity against Aspergillus fumigatus at 100 ug/ml after 72 hrs by agar well diffusion method; details: read-out: IZ; outline: as §2
Staphylococcus aureus [7] = assay: Antibacterial activity against Staphylococcus aureus ATCC 25923 after 24 hrs by agar well diffusion method; details: ATCC 25923, 24 h; outline: as §1
Bacillus subtilis [8] = assay: Antibacterial activity against Bacillus subtilis ATCC 6633 after 24 hrs by agar well diffusion method; details: ATCC 6633, 24 h; outline: as §1
Escherichia coli [9] = assay: Antibacterial activity against Escherichia coli ATCC 35218 after 24 hrs by agar well diffusion method; details: ATCC 35218, 24 h; outline: as §1
Pseudomonas aeruginosa [10] = assay: Antibacterial activity against Pseudomonas aeruginosa ATCC 10145 after 24 hrs by agar well diffusion method; details: ATCC 10145, 24 h; outline: as §1
Candida albicans [11] = assay: Antifungal activity against Candida albicans after 72 hrs by agar well diffusion method; outline: as §2
Aspergillus fumigatus [12] = assay: Antifungal activity against Aspergillus fumigatus after 72 hrs by agar well diffusion method; outline: as §2

SMILES | zone of inhibition at 100 µg/mL (Staphylococcus aureus [1]) | zone of inhibition at 100 µg/mL (Bacillus subtilis [2]) | zone of inhibition at 100 µg/mL (Escherichia coli [3]) | zone of inhibition at 100 µg/mL (Pseudomonas aeruginosa [4]) | zone of inhibition at 100 µg/mL (Candida albicans [5]) | zone of inhibition at 100 µg/mL (Aspergillus fumigatus [6]) | MIC (Staphylococcus aureus [7]) | MIC (Bacillus subtilis [8]) | MIC (Escherichia coli [9]) | MIC (Pseudomonas aeruginosa [10]) | MIC (Candida albicans [11]) | MIC (Aspergillus fumigatus [12])
Clc1ccc(-c2nc3sc(Cc4noc5ccccc45)nn3c2Br)cc1 | 17 mm | 18 mm | 15 mm | 12 mm | 15 mm | 10 mm | 1.5 µg/mL (≈ 3.37 µM) | 0.5 µg/mL (≈ 1.12 µM) | 2 µg/mL (≈ 4.49 µM) | 2.5 µg/mL (≈ 5.61 µM) | 3 µg/mL (≈ 6.73 µM) | 4 µg/mL (≈ 8.97 µM)
Brc1ccc(-c2nc3sc(Cc4noc5ccccc45)nn3c2Br)cc1 | 13 mm | 12 mm | 14 mm | 16 mm | 16 mm | 16 mm | 2 µg/mL (≈ 4.08 µM) | 2.5 µg/mL (≈ 5.1 µM) | 2 µg/mL (≈ 4.08 µM) | 2 µg/mL (≈ 4.08 µM) | 2.5 µg/mL (≈ 5.1 µM) | 2.5 µg/mL (≈ 5.1 µM)
O=[N+]([O-])c1ccc(-c2cn3nc(Cc4noc5ccccc45)sc3n2)cc1 | 14 mm | 11 mm | 13 mm | 8 mm | 10 mm | 11 mm | 1.5 µg/mL (≈ 3.97 µM) | 2.5 µg/mL (≈ 6.62 µM) | 3 µg/mL (≈ 7.95 µM) | 3.5 µg/mL (≈ 9.27 µM) | 3.5 µg/mL (≈ 9.27 µM) | 4 µg/mL (≈ 10.6 µM)
Brc1c(-c2ccccc2)nc2sc(Cc3noc4ccccc34)nn12 | 18 mm | 12 mm | 11 mm | 16 mm | 14 mm | 12 mm | 1 µg/mL (≈ 2.43 µM) | 2.5 µg/mL (≈ 6.08 µM) | 3 µg/mL (≈ 7.29 µM) | 2 µg/mL (≈ 4.86 µM) | 3 µg/mL (≈ 7.29 µM) | 3.5 µg/mL (≈ 8.51 µM)
Brc1ccc(-c2cn3nc(Cc4noc5ccccc45)sc3n2)cc1 | 15 mm | 18 mm | 20 mm | 14 mm | 22 mm | 13 mm | 2.5 µg/mL (≈ 6.08 µM) | 0.5 µg/mL (≈ 1.22 µM) | 1 µg/mL (≈ 2.43 µM) | 2.5 µg/mL (≈ 6.08 µM) | 2 µg/mL (≈ 4.86 µM) | 3.5 µg/mL (≈ 8.51 µM)
N#CSc1c(-c2ccc([N+](=O)[O-])cc2)nc2sc(Cc3noc4ccccc34)nn12 | 9 mm | 8 mm | 7 mm | 10 mm | 11 mm | 9 mm | 2 µg/mL (≈ 4.6 µM) | 2.5 µg/mL (≈ 5.75 µM) | 4 µg/mL (≈ 9.21 µM) | 3 µg/mL (≈ 6.91 µM) | 3.5 µg/mL (≈ 8.06 µM) | 3.5 µg/mL (≈ 8.06 µM)
N#CSc1c(-c2cc3ccccc3oc2=O)nc2sc(Cc3noc4ccccc34)nn12 | 14 mm | 15 mm | 14 mm | 16 mm | 12 mm | 19 mm | 1.5 µg/mL (≈ 3.28 µM) | 1 µg/mL (≈ 2.19 µM) | 3.5 µg/mL (≈ 7.65 µM) | 2 µg/mL (≈ 4.37 µM) | 3.5 µg/mL (≈ 7.65 µM) | 2 µg/mL (≈ 4.37 µM)
c1ccc(-c2cn3nc(Cc4noc5ccccc45)sc3n2)cc1 | 16 mm | 11 mm | 9 mm | 9 mm | 12 mm | 19 mm | 1 µg/mL (≈ 3.01 µM) | 2 µg/mL (≈ 6.02 µM) | 3.5 µg/mL (≈ 10.5 µM) | 3.5 µg/mL (≈ 10.5 µM) | 3.5 µg/mL (≈ 10.5 µM) | 2 µg/mL (≈ 6.02 µM)
O=Nc1c(-c2cc3ccccc3oc2=O)nc2sc(Cc3noc4ccccc34)nn12 | 14 mm | 15 mm | 12 mm | 14 mm | 15 mm | 12 mm | 1.5 µg/mL (≈ 3.49 µM) | 1.5 µg/mL (≈ 3.49 µM) | 3 µg/mL (≈ 6.99 µM) | 2.5 µg/mL (≈ 5.82 µM) | 3 µg/mL (≈ 6.99 µM) | 3.5 µg/mL (≈ 8.15 µM)
CC1(C)S[C@@H]2[C@H](NC(=O)[C@H](N)c3ccccc3)C(=O)N2[C@H]1C(=O)O [AMPICILLIN] | 19 mm | 18 mm | 16 mm | 17 mm | – | – | 1 µg/mL (≈ 2.86 µM) | 0.5 µg/mL (≈ 1.43 µM) | – | 2 µg/mL (≈ 5.72 µM) | – | –
Clc1ccccc1C(c1ccccc1)(c1ccccc1)n1ccnc1 [CLOTRIMAZOLE] | – | – | – | – | 22 mm | 20 mm | – | – | – | – | 2 µg/mL (≈ 5.8 µM) | 2 µg/mL (≈ 5.8 µM)
